Data published in ChEMBL document CHEMBL1221374, “Synthesis, proapoptotic screening, and structure-activity relationships of novel aza-lupane triterpenoids” (Bioorg Med Chem Lett, 2010).
pIC50: −log10 of the molar value.

Tests used:
SK-MEL-2 = test: Cytotoxicity against human SK-MEL-2 cells after 72 hrs by MTS assay; type: functional, cell-based; settings: SK-MEL-2, 72 h
Procedure, shortened: (§1)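 Cells (1 × 10^4/well) seeded the evening before. Compounds were taken from 10 mM DMSO stock into growth medium and tested at 2, 10, 25, 50 and 75 µM, four wells each, with DMSO-matched controls. Exposure was 72 h, then MTS reagent for 1.5-4 h at 37 °C, and formazan A490 was read against DMSO-treated cells. IC50 is the mean of four wells from one experiment, or of three experiments where stated.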

A-375 = test: Cytotoxicity against human A375 cells after 72 hrs by MTS assay; type: functional, cell-based; settings: A-375, 72 h; procedure, shortened: as §1
Daoy = test: Cytotoxicity against human DaOY cells after 72 hrs by MTS assay; type: functional, cell-based; procedure, shortened: as §1
[1] = Cytotoxicity against human LN229 cells after 72 hrs by MTS assay; type: functional, cell-based; settings: LN-229, 72 h; procedure, shortened: as §1
HT-29 = test: Cytotoxicity against human HT-29 cells after 72 hrs by MTS assay; type: functional, cell-based; settings: HT-29, 72 h; procedure, shortened: as §1
MCF7 = test: Cytotoxicity against human MCF7 cells after 72 hrs by MTS assay; type: functional, cell-based; settings: MCF7, 72 h; procedure, shortened: as §1
OVCAR-3 [2] = test: Cytotoxicity against human OVCAR-3 cells after 72 hrs by MTS assay; type: functional, cell-based; settings: OVCAR-3, 72 h
OVCAR-3 [3] = test: Cytotoxicity against human OVCAR-3 cells after 120 hrs by MTS assay; settings: OVCAR-3, 120 h
SK-MEL-2 (Homo sapiens) [4] = test: Induction of apoptosis in human SK-MEL-2 cells assessed as necrotic cells at 7.5 uM after 16 hrs by annexin assay
SK-MEL-2 (Homo sapiens) [5] = test: Induction of apoptosis in human SK-MEL-2 cells assessed as apoptotic cells at 7.5 uM after 16 hrs by annexin assay

SMILES	pIC50 (SK-MEL-2)	pIC50 (A-375)	pIC50 (Daoy)	pIC50 [1]	pIC50 (HT-29)	pIC50 (MCF7)	pIC50 (OVCAR-3 [2])	pIC50 (OVCAR-3 [3])	Activity (SK-MEL-2 (Homo sapiens) [4]) [%]	Activity (SK-MEL-2 (Homo sapiens) [5]) [%]
C=C(CNCCc1ccc(O)cc1)[C@@H]1CC[C@]2(CO)CC[C@]3(C)[C@H](CC[C@@H]4[C@@]5(C)CCC(=O)C(C)(C)[C@@H]5CC[C@]43C)[C@@H]12	4.80	5.22	4.77	5.10	5.40	5.22	–	–	–	–
C=C(C)[C@@H]1CC[C@]2(CO)CC[C@]3(C)[C@H](CC[C@@H]4[C@@]5(C)CCC(N)C(C)(C)[C@@H]5CC[C@]43C)[C@@H]12 (stereo not given in full)	5.05	5.70	4.72	> 5.70	5.70	5.30	5.30	–	–	–
C=C(CNCCO)[C@@H]1CC[C@]2(CO)CC[C@]3(C)[C@H](CC[C@@H]4[C@@]5(C)CCC(NCCOC)C(C)(C)[C@@H]5CC[C@]43C)[C@@H]12 (stereo not given in full)	5.10	5.40	5.30	4.55	5.70	4.96	–	–	–	–
C=C(CO)[C@@H]1CC[C@]2(CO)CC[C@]3(C)[C@H](CC[C@@H]4[C@@]5(C)CC[C@H](N)C(C)(C)[C@@H]5CC[C@]43C)[C@@H]12	4.47	5.22	4.51	4.77	4.77	4.82	–	4.85	–	–
C=C(C)[C@@H]1CC[C@]2(CO)CC[C@]3(C)[C@H](CC[C@@H]4[C@@]5(C)CCC(NCCc6ccc(O)cc6)C(C)(C)[C@@H]5CC[C@]43C)[C@@H]12 (stereo not given in full)	5.70	5.40	> 5.70	5.10	5.70	5.30	–	5.30	–	–
C=C(CO)[C@@H]1CC[C@]2(CO)CC[C@]3(C)[C@H](CC[C@@H]4[C@@]5(C)CC[C@H](NCCc6ccc(O)cc6)C(C)(C)[C@@H]5CC[C@]43C)[C@@H]12	4.42	5.22	4.49	4.77	4.68	4.77	–	4.64	–	–
C=C(C)[C@@H]1CC[C@]2(C(=O)O)CC[C@]3(C)[C@H](CC[C@@H]4[C@@]5(C)CCC(NCCc6ccc(O)cc6)C(C)(C)[C@@H]5CC[C@]43C)[C@@H]12 (stereo not given in full)	5.22	5.30	5.22	5.30	5.40	5.22	5.22	–	–	–
C=C(CO)[C@@H]1CC[C@]2(CO)CC[C@]3(C)[C@H](CC[C@@H]4[C@@]5(C)CC[C@H](NCc6ccc7c(c6)OCO7)C(C)(C)[C@@H]5CC[C@]43C)[C@@H]12	4.77	< 4.12	4.80	4.14	< 4.12	4.12	–	4.70	–	–
C=C(CNCCO)[C@@H]1CC[C@]2(CO)CC[C@]3(C)[C@H](CC[C@@H]4[C@@]5(C)CCC(N)C(C)(C)[C@@H]5CC[C@]43C)[C@@H]12 (stereo not given in full)	5.22	5.30	5.30	4.92	> 5.70	5.70	–	–	< 15	> 60
C=C(C)[C@@H]1CC[C@]2(CO)CC[C@]3(C)[C@H](CC[C@@H]4[C@@]5(C)CCC(NCCc6ccc(O)c(O)c6)C(C)(C)[C@@H]5CC[C@]43C)[C@@H]12 (stereo not given in full)	4.77	5.22	5.00	5.05	5.22	4.77	–	5.40	–	–
C=C(CNCCO)[C@@H]1CC[C@]2(CO)CC[C@]3(C)[C@H](CC[C@@H]4[C@@]5(C)CCC(NCCc6ccc(O)c(O)c6)C(C)(C)[C@@H]5CC[C@]43C)[C@@H]12 (stereo not given in full)	5.30	5.15	5.30	4.49	5.40	5.40	–	–	–	–
C=C(C)[C@@H]1CC[C@]2(C(=O)O)CC[C@]3(C)[C@H](CC[C@@H]4[C@@]5(C)CCC(NCCc6ccc(O)c(O)c6)C(C)(C)[C@@H]5CC[C@]43C)[C@@H]12 (stereo not given in full)	4.72	–	4.52	4.54	4.19	4.43	4.66	–	–	–
C=C(CNCCO)[C@@H]1CC[C@]2(CO)CC[C@]3(C)[C@H](CC[C@@H]4[C@@]5(C)CC[C@H](O)C(C)(C)[C@@H]5CC[C@]43C)[C@@H]12	4.82	–	4.46	–	–	–	–	–	–	–
C=C(CNCCc1ccc(O)cc1)[C@@H]1CC[C@]2(CO)CC[C@]3(C)[C@H](CC[C@@H]4[C@@]5(C)CC[C@H](O)C(C)(C)[C@@H]5CC[C@]43C)[C@@H]12	4.80	–	4.80	–	–	–	–	–	–	–
C=C(CNCCO)[C@@H]1CC[C@]2(CO)CC[C@]3(C)[C@H](CC[C@@H]4[C@@]5(C)CCC(NCCO)C(C)(C)[C@@H]5CC[C@]43C)[C@@H]12 (stereo not given in full)	5.15	5.22	4.89	4.80	5.70	5.22	–	–	–	–
C=C(CNCCO)[C@@H]1CC[C@]2(CO)CC[C@]3(C)[C@H](CC[C@@H]4[C@@]5(C)CCC(NCc6ccc7c(c6)OCO7)C(C)(C)[C@@H]5CC[C@]43C)[C@@H]12 (stereo not given in full)	5.40	5.30	4.89	4.49	5.30	4.89	–	4.19	–	–
C=C(CO)[C@@H]1CC[C@]2(CO)CC[C@]3(C)[C@H](CC[C@@H]4[C@@]5(C)CC[C@H](NCCO)C(C)(C)[C@@H]5CC[C@]43C)[C@@H]12	4.47	4.80	4.54	4.43	4.19	4.39	4.41	–	–	–
C=C(C)[C@@H]1CC[C@]2(C(=O)O)CC[C@]3(C)[C@H](CC[C@@H]4[C@@]5(C)CC[C@H](O)C(C)(C)[C@@H]5CC[C@]43C)[C@@H]12 [BETULINIC ACID]	5.15	4.66	4.96	4.54	4.51	4.52	–	4.40	–	–
C=C(C)[C@@H]1CC[C@]2(CO)CC[C@]3(C)[C@H](CC[C@@H]4[C@@]5(C)CCC(NCCO)C(C)(C)[C@@H]5CC[C@]43C)[C@@H]12 (stereo not given in full)	> 5.70	5.70	5.22	5.40	5.70	5.30	5.30	–	–	–
C=C(C)[C@@H]1CC[C@]2(C(=O)O)CC[C@]3(C)[C@H](CC[C@@H]4[C@@]5(C)CCC(NCc6ccc7c(c6)OCO7)C(C)(C)[C@@H]5CC[C@]43C)[C@@H]12 (stereo not given in full)	4.54	< 4.12	4.42	< 4.12	< 4.12	< 4.12	< 4.12	–	–	–
C=C(CNCCc1ccc(O)cc1)[C@@H]1CC[C@]2(CO)CC[C@]3(C)[C@H](CC[C@@H]4[C@@]5(C)CCC(NCCO)C(C)(C)[C@@H]5CC[C@]43C)[C@@H]12 (stereo not given in full)	5.22	5.30	5.70	5.22	5.30	5.30	–	–	< 15	> 60
C=C(CO)[C@@H]1CC[C@]2(CO)CC[C@]3(C)[C@H](CC[C@@H]4[C@@]5(C)CC[C@H](NCCOC)C(C)(C)[C@@H]5CC[C@]43C)[C@@H]12	4.42	4.74	4.47	4.42	4.33	4.40	–	4.40	–	–
C=C(CNCCO)[C@@H]1CC[C@]2(CO)CC[C@]3(C)[C@H](CC[C@@H]4[C@@]5(C)CCC(=O)C(C)(C)[C@@H]5CC[C@]43C)[C@@H]12	4.35	5.00	4.33	4.80	4.35	4.33	4.17	–	–	–
C=C(C)[C@@H]1CC[C@]2(C(=O)O)CC[C@]3(C)[C@H](CC[C@@H]4[C@@]5(C)CCC(N)C(C)(C)[C@@H]5CC[C@]43C)[C@@H]12 (stereo not given in full)	5.10	–	5.15	–	–	–	–	4.85	–	–
C=C(CO)[C@@H]1CC[C@]2(CO)CC[C@]3(C)[C@H](CC[C@@H]4[C@@]5(C)CC[C@H](NCCc6ccc(O)c(O)c6)C(C)(C)[C@@H]5CC[C@]43C)[C@@H]12	4.62	5.22	4.47	4.77	4.43	4.51	4.74	–	–	–
C=C(C)[C@@H]1CC[C@]2(C(=O)O)CC[C@]3(C)[C@H](CC[C@@H]4[C@@]5(C)CCC(NCCO)C(C)(C)[C@@H]5CC[C@]43C)[C@@H]12 (stereo not given in full)	4.44	4.85	> 5.70	–	4.80	4.46	4.55	–	–	–
C=C(C)[C@@H]1CC[C@]2(CO)CC[C@]3(C)[C@H](CC[C@@H]4[C@@]5(C)CCC(NCCOC)C(C)(C)[C@@H]5CC[C@]43C)[C@@H]12 (stereo not given in full)	5.15	5.15	5.10	–	4.72	5.10	–	4.66	–	–
